Most compounds without a hit are left out; they make up all but 3.8% or so of the library.
RAM network inh – yeast RAM network inhibition | S. cerevisiae dse1pr::URA3 reporter, 5-FOA growth OD615, 2 d; analog-sensitive cbk1-as2 kinase mutant strain | AID 868 | inhibition, % at 50 µM | 1.8% of 190,000 active;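 active = inhibition above a set limit, 3 SD over mean compound inhibition, cut at about 8.4% in these data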;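 note: 0% = DMSO-only wells with no growth and 100% = 10 µM 1-NA-PP1 full growth; inhibition rescues growth on 5-FOA so higher OD means more RAM inhibition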
Measles CPE – protection of cells from measles virus; protection (pct of control), % at 4 µM; Measles virus-infected cells, CPE protection, absorbance; AID 841; 1.5% of 140,000 active; in the data active = protection mostly above about 24%, no sharp cut-off; inactive = mostly below about 26%
BB579 growth dn – yeast BB579 growth reduction in restrictive medium; inhibition, % at 10 µM; AID 804; S. cerevisiae BB579 growth, OD615, 48 h; 0.51% of 140,000 active;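 active = inhibition above a set limit, 3 SD over the mean compound inhibition, cut at about 44% in these data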
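Detection: OD615 turbidity measurement; Material: Saccharomyces cerevisiae DeaD strain BB579, replicative lifespan model yeast; Timing: 48 h exposure, 30 °C; Doses: single 10 µM dose; Medium: CSMM-D restrictive synthetic medium containing dextrose (glucose); Controls: amphotericin B at 10 µg/mL as positive control.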
Yeast lifespan up – extends the lifespan of yeast | S. cerevisiae growth with nicotinamide, OD615; deaD strain in restrictive glucose medium | inhibition of the nicotinamide effect, % at 10 µM | 0.68% of 130,000 active;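 active = inhibition above a set limit, placed 3 SD over the median of all compounds, cut at about 26% in these data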;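 note: 0% = nicotinamide-treated wells and 100% = cells grown without nicotinamide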
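assay system = DeaD-strain S. cerevisiae | buffer or medium = restrictive glucose medium | reagent = 1.5 mM nicotinamide | compound = 10 µM single point, 0.25% DMSO | incubation = 48 h compound exposure at 30 °C, humidified | signal = OD615 measurement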
RAM efflux-def – RAM network inhibition, efflux-deficient strain. shares compounds with RAM network inh. S. cerevisiae efflux-deficient reporter strain, 5-FOA growth OD615, 2 days. max inhibition, %. 1,200 tested, under 10 active; call rule not given here;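 note: plate controls were vehicle for no effect and reference inhibitor for full effect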
* marks the source's active call; other numbers are inactive results; · = no result given.

SMILES	RAM network inh	Measles CPE	BB579 growth dn	Yeast lifespan up	RAM efflux-def
COc1cc(/C=C/C(=O)c2ccc(C)cc2)ccc1OCC#N	13.3*	13.3	-0.8	8.6	4.2
COc1ccc(OCCC(=O)OCC(=O)Nc2ccc(Br)cc2)cc1	4.2	2.5	-15.7	-1.5	·
CC1(C)CC(=O)C2=C(C1)Nc1cc3c(cc1C2c1ccc2c(c1)OCO2)OCO3 (stereo not drawn)	2.3	12.0	-34.8	-8.8	·
O=C(O)Cc1cc(I)c(Oc2ccc(O)c(I)c2)c(I)c1	17.3*	5.0	66.2*	31.2*	2.0
CC(=O)[C@H]1[C@@H]2C(=O)N(c3cccc(Cl)c3)C(=O)[C@@H]2[C@H]2c3ccccc3C=CN21	2.0	2.7	-47.6	-8.6	·
COc1cccc(CSc2nc3ccccc3cc2C=O)c1	11.8*	13.3	-54.2	84.2*	6.0
CC(=O)Nc1ccc(S(=O)(=O)Nc2nc3ccc(C)cc3s2)cc1	4.0	2.8	10.4	-4.2	·
COc1ccc2c(c1)CCc1c(C(=O)NCCc3ccc(OC)c(OC)c3)noc1-2	13.6*	2.1	-16.0	-15.3	6.5
COc1ccc(CN=C2NC(=O)CC(C(=O)Nc3ccccc3C)S2)cc1 (stereo not drawn)	6.8	17.6	-13.0	-0.9	·
Cc1cc(S(=O)(=O)N(Cc2cccs2)Cc2ccccc2F)ccc1-n1cnnn1	12.6*	11.4	-42.4	15.5	2.0
O=C(NCc1ccc(-n2cccc2)cc1)c1cccc(F)c1	2.2	·	·	·	·
CCOC(=O)CCCCC(=O)NC(CO)C(=O)NC (stereo not drawn)	-0.4	17.4	-45.3	-5.3	·
COCCCNC(=O)c1ccc(Cn2c(=O)c3ccccc3n(Cc3ccc(C)cc3)c2=O)cc1	12.2*	19.6	-56.9	-7.5	4.7
COc1cccc(C(=O)/C=C/c2ccc(N3CCCCC3)c([N+](=O)[O-])c2)c1	19.2*	6.5	-48.0	21.9	5.1
O=C(Nc1cccnc1Cl)c1ccc2c(Cl)c3c(nc2c1)CCC3	12.2*	·	·	·	4.0
CCOC(=O)Cc1csc(NC(=O)NC2(C(F)(F)F)Oc3ccccc3O2)n1	13.7*	30.4	-29.1	-2.0	1.5
CCCCC(=O)NC(=S)Nc1cccc(NC(=O)c2ccccc2)c1	6.2	·	·	·	·
N#CC(C#N)=C(Nc1ccc(F)cc1)SCc1cccc(Br)c1	13.8*	9.2	-72.6	5.5	2.7
FC(F)Sc1ccc(NC(=S)NCc2ccccc2)cc1	0.6	·	·	·	·
Cn1c(Oc2ccc(F)cc2)c(C=O)c2ccccc21	1.4	·	·	·	·
Cc1ccc(Oc2nccc(-c3ccc(Cl)cc3)n2)cc1	1.5	5.5	-4.1	-7.2	·
CC(C)[C@H](NC(=O)OC(C)(C)C)C(=O)N/N=C/c1cccc2nccnc12	1.1	29.5	-12.6	1.2	·
Cc1ccc(CSc2nnc(-c3ccc4c(c3)OCO4)o2)cc1	14.9*	9.1	-27.5	-4.8	1.8
CC(=O)c1cc(C#N)c(SCc2ccccc2C#N)nc1C	4.4	7.5	-10.7	·	·
C=CCn1c(SCC)nc2sc3c(c2c1=O)CCc1ccccc1-3	17.8*	0.5	-22.4	0.4	2.4
SMILES	RAM network inh	Measles CPE	BB579 growth dn	Yeast lifespan up	RAM efflux-def
O=C(Cn1c(-c2cscn2)nc2ccccc21)Nc1ccccc1F	3.8	19.0	-5.2	-17.8	·
Cc1ccc(NC(=O)c2cc(S(=O)(=O)NCCC3=CCCCC3)ccc2F)cc1	15.9*	6.0	-41.7	-0.5	3.6
CC(C)CC(=O)Nc1cccc(C(C)O)c1 (stereo not drawn)	0.5	·	·	·	·
CCCN(CCC)C(=O)c1ccc2c(=O)n(Cc3ccco3)c(=S)[nH]c2c1	25.2*	·	·	·	1.1
CC1=NOC(=O)/C1=C/c1ccc(N(C)C)cc1	0.6	13.7	-23.6	1.1	·
C=CCn1c(SCC(=O)/C(C#N)=C(\C)N)nc2sc(CC)cc2c1=O	12.8*	2.4	-31.1	-2.6	7.8
O=C(CCN1C(=O)/C(=C\c2cccs2)SC1=S)NC1=NCCS1	3.5	14.3	-29.2	-1.4	·
N#Cc1c(N)c(C(=O)c2ccccc2)n2c1CCCC2	-0.1	13.9	-13.8	-13.3	·
COc1ccc(-c2nc3ccccc3c(=O)n2CCOc2cccc(C)c2C)cc1	15.9*	7.1	-19.6	2.5	4.8
C=CCn1c(SCCC)nc2sc3c(c2c1=O)CCc1ccccc1-3	14.8*	20.1	-24.6	4.5	3.1

Assay outcomes as filed in PubChem BioAssay.
